In PMC9934649 (bioRxiv, 2023):
pIC50: −log10 of the molar value. “Also recorded” adds a separate entry of the source.

Experiments:
WT human CDKL5 = biological target: T1, WT human CDKL5 (Homo sapiens, UniProt O76039); experiment: CDKL5 in vitro kinase assay; assay type: biochemical; conditions: 10 or 100 nM compound, 50 µM ATP, vs untreated WT CDKL5
T1 sequence (O76039 1-960): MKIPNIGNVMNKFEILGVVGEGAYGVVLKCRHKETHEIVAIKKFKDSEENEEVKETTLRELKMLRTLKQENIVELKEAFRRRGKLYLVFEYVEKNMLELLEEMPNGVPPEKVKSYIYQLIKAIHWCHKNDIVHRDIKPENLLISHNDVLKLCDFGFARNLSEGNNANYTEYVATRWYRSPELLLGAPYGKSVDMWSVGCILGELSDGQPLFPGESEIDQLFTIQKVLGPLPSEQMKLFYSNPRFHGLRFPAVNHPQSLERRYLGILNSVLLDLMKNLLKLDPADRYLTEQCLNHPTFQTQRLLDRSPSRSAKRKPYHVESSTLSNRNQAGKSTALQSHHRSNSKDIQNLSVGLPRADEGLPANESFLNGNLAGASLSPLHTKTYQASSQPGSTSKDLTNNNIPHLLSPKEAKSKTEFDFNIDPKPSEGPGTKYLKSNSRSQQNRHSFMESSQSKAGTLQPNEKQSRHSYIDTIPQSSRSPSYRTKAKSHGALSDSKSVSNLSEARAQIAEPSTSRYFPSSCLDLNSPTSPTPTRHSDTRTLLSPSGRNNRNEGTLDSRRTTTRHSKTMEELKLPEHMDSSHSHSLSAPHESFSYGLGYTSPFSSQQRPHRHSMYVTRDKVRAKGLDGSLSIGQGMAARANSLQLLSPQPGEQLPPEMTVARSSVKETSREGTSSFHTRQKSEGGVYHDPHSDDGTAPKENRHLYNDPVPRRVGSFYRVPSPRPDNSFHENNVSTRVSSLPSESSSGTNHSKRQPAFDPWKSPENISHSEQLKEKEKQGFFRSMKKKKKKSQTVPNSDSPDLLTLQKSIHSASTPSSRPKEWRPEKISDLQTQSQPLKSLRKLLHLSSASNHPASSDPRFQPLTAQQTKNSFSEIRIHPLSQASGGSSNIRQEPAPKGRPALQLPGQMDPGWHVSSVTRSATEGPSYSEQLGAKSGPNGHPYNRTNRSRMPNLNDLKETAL
Method in brief: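 FLAG-tagged WT human CDKL5, with a K42R kinase-dead control, was made by HeLa-lysate in vitro translation and purified on cobalt spin columns. Enzyme plus myelin basic protein substrate was incubated in kinase buffer with or without 50 µM ATP at 30 °C for 30 min, with test compound at 10 or 100 nM or DMSO. Read by ADP-Glo. Triplicate; one-way ANOVA with Dunnett's test.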

human motor neurons = experiment: Neuroprotection assay, ER stress induced by cyclopiazonic acid; assay type: cell-based; conditions: for Motor neuron survival in response to ER stress: cyclopiazonic acid, 72 hours, 0.16–10 µM; for Motor neuron survival at low concentrations compared with AT-7519: low concentrations (<200 nM)
Method in brief: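 Motor neurons came from NCRM-1 iPSCs carrying a VAChT:TdTomato reporter, differentiated as embryoid bodies for 16 days. They were plated at 2000 cells/well on laminin/poly-ornithine in neurobasal medium with anti-mitotics, B-27, N-2 and GDNF, BDNF, IGF-1 and CNTF. After 48 h, cells were co-treated with cyclopiazonic acid and test compound (4-fold dilutions, 0.16–10 µM, triplicate wells) for 72 h. Calcein AM live cells were counted as % of DMSO-treated survivors.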

CDKL5 [1] = biological target: T2, CDKL5 (Homo sapiens, UniProt O76039); experiment: CDKL5 split luciferase assay; assay type: binding; conditions: compound 2 vs compound 4
T2 sequence (O76039 1-960): T1 sequence (O76039 1-960)
Method in brief: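 Luminescence-based competition binding assay: test compound displaces an active-site-dependent probe from CDKL5. Run as 12-point dose–response in duplicate to give IC50 values.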

[2] = test system: S33/37/T41 β-Catenin phosphorylation; assay type: cell-based; conditions: rat primary cortical neurons, 1 hour, dose-response
Method in brief: (§1)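 Cortical neurons were taken from E18.5 Long Evans rat embryos (trypsin 0.25%, 15 min, 37 °C) and plated at 300,000/well on poly-D-lysine/laminin. At DIV11–14, cells were given 5 nM–5 µM test compound or DMSO for 1 h at 37 °C. Lysates were immunoblotted with ECL detection. pEB2 S222 was normalised to total EB2, pβ-catenin to total β-catenin, and CDKL5 to tubulin.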

GSK3α = GSK3α (Homo sapiens, UniProt P49840); experiment: GSK3α NanoBRET assay; assay type: cell-based; conditions: GSK3α NanoBRET IC50, tracer K8
Sequence of GSK3α (P49840 whole entry): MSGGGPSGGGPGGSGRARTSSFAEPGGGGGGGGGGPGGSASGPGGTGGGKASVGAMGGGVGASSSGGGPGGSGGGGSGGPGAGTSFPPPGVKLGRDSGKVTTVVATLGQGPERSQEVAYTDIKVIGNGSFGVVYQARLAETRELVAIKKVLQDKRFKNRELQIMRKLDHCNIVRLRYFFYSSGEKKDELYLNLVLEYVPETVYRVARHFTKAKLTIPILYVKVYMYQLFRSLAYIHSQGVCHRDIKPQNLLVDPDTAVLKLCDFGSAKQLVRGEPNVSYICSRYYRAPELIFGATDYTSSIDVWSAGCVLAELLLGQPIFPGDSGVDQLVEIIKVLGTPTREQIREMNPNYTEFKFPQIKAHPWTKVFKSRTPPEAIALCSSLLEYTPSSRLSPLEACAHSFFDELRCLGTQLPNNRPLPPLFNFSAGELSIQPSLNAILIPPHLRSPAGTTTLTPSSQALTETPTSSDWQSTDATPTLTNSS

GSK3β = GSK3β (Homo sapiens, UniProt P49841); experiment: GSK3β NanoBRET assay; assay type: cell-based; conditions: GSK3β NanoBRET IC50, tracer K8
Sequence of GSK3β (P49841 whole entry): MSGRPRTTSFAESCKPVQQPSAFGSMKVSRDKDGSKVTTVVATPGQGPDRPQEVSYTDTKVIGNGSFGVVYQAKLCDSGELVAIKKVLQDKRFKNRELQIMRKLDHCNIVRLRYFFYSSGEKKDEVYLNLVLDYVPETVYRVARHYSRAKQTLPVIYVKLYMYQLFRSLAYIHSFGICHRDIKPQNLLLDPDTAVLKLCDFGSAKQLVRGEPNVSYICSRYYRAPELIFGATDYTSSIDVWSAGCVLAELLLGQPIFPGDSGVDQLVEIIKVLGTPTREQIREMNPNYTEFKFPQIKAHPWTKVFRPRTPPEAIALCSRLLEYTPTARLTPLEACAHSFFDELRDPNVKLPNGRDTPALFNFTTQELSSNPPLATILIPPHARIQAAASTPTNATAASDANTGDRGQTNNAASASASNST

S222 EB2 phosphorylation = experiment: Western blot of S222 EB2 phosphorylation in rat primary cortical neurons; assay type: cell-based; conditions: 1 hour, 5 nM, 50 nM, 500 nM or 5 µM
Method in brief: as §1

CDKL5 [3] = biological target: T2, CDKL5; experiment: CDKL5 NanoBRET in-cell target engagement assay; assay type: cell-based
CDKL5 expression = experiment: Western blot of CDKL5 expression in rat primary cortical neurons; assay type: cell-based; conditions: 1 hour treatment
Method in brief: as §1

CDKL5 kinase domain = biological target: T3, CDKL5 kinase domain (Homo sapiens, UniProt O76039, T169D/Y171E); experiment: Thermal shift assay; assay type: binding; conditions: all concentrations evaluated (12.5, 25, or 50 µM)
T3 sequence (O76039 1-303 T169D/Y171E): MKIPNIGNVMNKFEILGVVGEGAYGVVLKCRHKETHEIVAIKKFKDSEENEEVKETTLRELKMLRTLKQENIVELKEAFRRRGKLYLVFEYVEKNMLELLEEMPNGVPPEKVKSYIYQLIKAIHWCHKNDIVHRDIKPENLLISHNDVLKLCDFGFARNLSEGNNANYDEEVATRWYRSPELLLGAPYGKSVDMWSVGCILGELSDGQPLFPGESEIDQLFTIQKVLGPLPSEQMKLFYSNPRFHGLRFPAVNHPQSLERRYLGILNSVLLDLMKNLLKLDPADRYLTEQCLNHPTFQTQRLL
Method in brief: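 The CDKL5 kinase domain (construct boundaries of 4BGQ) was used at 4 µM in 10 mM HEPES-NaOH pH 7.4, 500 mM NaCl with 5× SYPRO Orange. It was incubated with test compound at 12.5, 25 or 50 µM. Fluorescence was recorded on a real-time PCR instrument to derive melting-temperature shifts.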

DYRK1B = DYRK1B (Homo sapiens, UniProt Q9Y463); experiment: Radiometric HotSpot kinase assay; assay type: biochemical; conditions: enzymatic IC50 values
Sequence of DYRK1B (Q9Y463 whole entry): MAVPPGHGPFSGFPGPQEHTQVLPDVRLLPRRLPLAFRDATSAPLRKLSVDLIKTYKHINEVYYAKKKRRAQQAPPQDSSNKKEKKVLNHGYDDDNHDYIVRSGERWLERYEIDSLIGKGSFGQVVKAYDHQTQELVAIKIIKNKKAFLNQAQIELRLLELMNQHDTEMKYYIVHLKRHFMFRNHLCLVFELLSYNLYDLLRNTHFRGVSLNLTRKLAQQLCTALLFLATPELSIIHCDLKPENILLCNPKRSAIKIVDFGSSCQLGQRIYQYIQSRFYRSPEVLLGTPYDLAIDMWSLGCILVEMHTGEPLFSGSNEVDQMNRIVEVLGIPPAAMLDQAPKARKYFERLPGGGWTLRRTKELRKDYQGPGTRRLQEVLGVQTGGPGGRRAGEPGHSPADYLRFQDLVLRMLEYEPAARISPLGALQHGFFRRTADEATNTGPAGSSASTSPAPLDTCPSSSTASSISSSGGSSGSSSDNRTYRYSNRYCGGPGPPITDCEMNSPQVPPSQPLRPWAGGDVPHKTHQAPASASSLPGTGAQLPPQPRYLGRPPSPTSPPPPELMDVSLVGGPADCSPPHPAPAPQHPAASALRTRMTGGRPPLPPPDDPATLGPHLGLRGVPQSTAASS
Method in brief: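 Window was taken from enzymatic IC50s. DYRK1B: radiometric HotSpot assay at ATP Km, 10-point dose–response. GSK3β: radiometric assay at ATP Km, 9-point dose–response.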

In the case of `CCN1CCN(Cc2ccc(NC(=O)Nc3ccc(Oc4cc(NC)ncn4)cc3)cc2C(F)(F)F)CC1` [AST-487, reference compound], the “Effect on CDKL5 kinase activity” value (WT human CDKL5) was “robust, dose-dependent inhibition”.
With `O=C(NC1CCNCC1)c1n[nH]cc1NC(=O)c1c(Cl)cccc1Cl` [AT-7519, N-(4-piperidinyl)-4-(2,6-dichlorobenzoylamino)-1H-pyrazole-3-carboxamide, reference compound] the “Motor neuron survival in response to ER stress” value (human motor neurons) was “neuroprotective”.
For `O=C(Nc1c[nH]nc1C(=O)NC1CCNCC1)c1cc(F)cc(F)c1` [Compound 2, 4-(3,5-difluorobenzamido)-N-(piperidin-4-yl)-1H-pyrazole-3-carboxamide], the “Fold higher potency than compound 4 in split-luciferase CDKL5 assay” value (CDKL5 [1]) was ~130 fold, the “Phosphorylation of β-catenin (S33/37/T41)” value [2] was “reduced in a dose-dependent manner” and the pIC50 (GSK3α) was > 7.52. The pIC50 (GSK3β) was > 7.52, the “Phosphorylation of EB2 (S222)” value (S222 EB2 phosphorylation) was “inhibited in a dose-dependent manner” and the “Motor neuron survival in response to ER stress” value (human motor neurons) was “neuroprotective; also recorded: promote survival of motor neurons”. The “Motor neuron survival at low concentrations compared with AT-7519” value (human motor neurons) was “better promoted motor neuron survival than AT-7519”, the “Effect on CDKL5 kinase activity” value (WT human CDKL5) was “robust, dose-dependent inhibition” and the pIC50 (CDKL5 [3]) was 8.34. For the same molecule, the CDKL5 expression (CDKL5 expression) was “not altered” and the “Change in melting temperature (ΔTm), CDKL5” value (CDKL5 kinase domain) was > 6 °C.
`O=C(NCC1CCOCC1)c1n[nH]cc1NC(=O)c1c(F)cccc1F` [Compound 4, 4-(2,6-difluorobenzamido)-N-((tetrahydro-2H-pyran-4-yl)methyl)-1H-pyrazole-3-carboxamide] was tested, and the “Phosphorylation of β-catenin (S33/37/T41)” value [2] was “reduced in a dose-dependent manner”, the “Selectivity window between GSK3β and DYRK1B, the next most potently inhibited kinase” value (DYRK1B) was 23 fold and the “Phosphorylation of EB2 (S222)” value (S222 EB2 phosphorylation) was “only at the highest concentration”. For the same molecule, the “Motor neuron survival in response to ER stress” value (human motor neurons) was “neuroprotective; also recorded: promote survival of motor neurons”, the “Motor neuron survival at low concentrations compared with AT-7519” value (human motor neurons) was “better promoted motor neuron survival than AT-7519” and the “Effect on CDKL5 kinase activity” value (WT human CDKL5) was “No significant difference”. For the same molecule, the pIC50 (CDKL5 [3]) was 5.36, the “Fold less active than compound 2 in CDKL5 NanoBRET” value (CDKL5 [3]; compound 4 vs compound 2) was ~ 1000 × and the CDKL5 expression (CDKL5 expression) was “not altered”.
`CS(=O)(=O)CCNCc1ccc(-c2ccc3ncnc(Nc4ccc(OCc5cccc(F)c5)c(Cl)c4)c3c2)o1` [lapatinib, reference compound] was tested, and the “Effect on CDKL5 kinase activity” value (WT human CDKL5) was “No significant difference”.
